Laboratory results as given in the RNAGym collection of RNA variant scans (doi:10.1126/science.aae0568).
This sample holds only a part of the variants without activity.

B1: tRNA (parent)
chain: GUUCCGUUGGCGUAAUGGUAACGCGUCUCCCUCCUAAGGAGAAGACUGCGGGUUCGAGUCCCGUACGGAACG

Variants of: B1
Assay: yeast fitness relative to wild type (ratio to wild type); higher = fitter; tRNA-Arg(CCU), competitive growth, 37 C, YPD
How it was run: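 Variants of the tRNA-Arg(CCU) gene were chemically synthesised with a 3% per-site mutation rate across 69 sites and placed at the native genomic locus in Saccharomyces cerevisiae. Six parallel replicates of the pooled strains were competed in YPD at 37°C for 24 hours, and gene amplicons from the start and end populations were read by 100-nucleotide paired-end sequencing. Darwinian fitness relative to wild type was derived from changes in genotype frequencies. Genotypes required ≥ 100 starting reads, and estimates < 0.5 were set to 0.5.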

Variant	yeast fitness
GUUGCGUUAGCGUAAUGGUAACGCGUCUCCCUCCUAAGGAGAAGACUGCCGGUUCGAGUCCCGUACAGAACG	≤ 0.5
GUUGCGUUAGCGUAAUGCUAACGCGUCUCCUUCCUAAGGAGAAGACGGCGGGUUCGAGUCCCGUACGGAACG	≤ 0.5
GUUGCGUUCGCGUAAUGGUAAAGCGUCUCCCUCCUAAGGAGAAGACUGCGGGUUCGAGUCCCGUACGGAACG	≤ 0.5
GUUGCGUUAGCGUAAUGGUACAGCGUCUCCCUCCUAAGGAGAAGACUGCGGGUUCGAGUCCCGUACGGAACG	≤ 0.5
GUUGCGUUGACGUAAUGGUAACGCGUCUCCCUCCUAAGGAGAAGACUGCGGGUUCGAGUCCCGUACGGUACG	0.625
GUUGCGUUGGCGUAAUAGUCACGCGUCUCCCUCCUAAGGAGAAGACUGCGGGUUCGAGUCUCGUACGGAACG	≤ 0.5
GUUGCGUUAGCGUGAUGGUAACGCCUCUCCCUCCUAAGGAGAAGACUGCGGGUUCGCGUCCCGAACGGAACG	≤ 0.5
GUUGCGUUGACGUAAUGGUAACGCGUCUCCCUCCUAAGGACAAGACUGCGGGUUCGAGUCCCGUACGGAACG	≤ 0.5
GUUGCGUUGACGUAAUGGUAACGCGUCUCCCUCCUAAGGAGCAGACUGCGGGUGCGAGUCCCGUACGGAACG	≤ 0.5
GUUGCGUUGCCGUAAUGGUAACGCGUCUCCCUCCUAAGGAGAAGAAUGCGGGUUCGAGUCCCGUACGCAACG	≤ 0.5
GUUGCGUUGCGGUAAUGGUAACGCGUCUCCCUCCUAUGGAGAGGACUGCGGGUUCGAGUCCCGUACGGAACG	≤ 0.5
GUUGCCUUGGCGUAAUGGUAACGCGUCUCCCUCCUCAGGAGAAGACUGCGGGUUCGAGUCCGGUAAGGAACG	≤ 0.5
GUUGCGUUGGCUUCAUGGUAACGCGUCUCCCUCCUAAGGAGAAGACUGUGGGUUCGAGUCCCGUUCGGAACG	≤ 0.5
GUUGCCUUGGCGUAAUGGUACCGCGUCUCCUUCCAAAGGAGAAGACGGCGGGUUCGAGUCCCGUACGGAACG	0.569
GUUGCGUUCGCGUAAUGGUAACGCGUCUCCCUGCUAAGGAGAAGACUGCGGGUUCGAGUCCCGUACGGAACG	0.674
GUUGCGUUGGCGUAAUAGUAACGCGUCUCCCUCCUAAGGAGAAGACUGCGGGUUCGAGUCCCGUACGGAACG	0.724
GUUGCGUUGACGUAAUGGUAGCGCGUCUCCCUCCUAAGGAGAAGACUGCGGGUUCGAGUCCCGUACGGAACG	0.547
GUUGCGUUCGCGUAAUGGUAACGCGUCUCCCUCCUAAGGAAAAGACUGCGGGUUCGAGUCUCGUACGGAACG	≤ 0.5
GUUGCGUUCGCGUAAUGGUAACGCGUCUCCCUCCUAAGGAAAAGACUGCGGGUUUGAGACCCGUACGGAUCG	0.545

Variant	yeast fitness
GUUGCGUUGCGGUAAUGGUAACGCGUCUCCCUCCUAUGGAGAGGACUGCGGGUUCGAGUCCCGUACGGGACG	≤ 0.5
GUUGCCUGGGCGUAAUAGUAACACGUCUCCCUCCUAAGGAGAAGGCUGCGGGUUCGAGUCCCGUACGGACCG	≤ 0.5
GUUGCGUUGGCAUAAUGGUAACGUGUCUCCCUCCUAAGGAGAAGACUGCGGGUUCGAGUCCCGUACGGAACG	≤ 0.5
GUUGCGUUAGCGUAAUGGUACAGCGUCUCCCUCCUAAGGAGAAGACUGCGGGUUCGAGUCCCGUAUGGAACG	0.559
GUUGCAUUGGCGUAAUGGUAACACGUCUCCCUCCUAAGGAGAGGACUGCGGGUUCGAGUCCCGUACGGAACG	≤ 0.5
GUUGCGUUACCGUAAUGGUAACGCGUCUACCUCCUAAGGAGAAGACUGCUGGUUCGAGGCCCGUACGGUACG	≤ 0.5
GUUGCGUUGGCAUAAUGGUAACGCGUCUCCCUCCUAAGGAGAAGACUGUGGGUUCGAGUAACGUACGGAACG	≤ 0.5
GUUGCGUUAGCGUAAUGCUAACGCGUCUCCUUCCUAAGGAGAAGACUGCGGGUUAGAGUCCCGUCCGGAACG	≤ 0.5
GUUGCGUUCGCGUAAUGGUAAAGCGUCUCCCUCCUAAGGAGAAGACUGCGGGUUCGAGUCCCGUACGGUACG	0.525
GUUGCCUUGGCGUAAUGGUAACGCGUCUCCCUCCUAAGGUGAAGGCUGCGGGUUAGAGUCCCGUACGGAACG	≤ 0.5
GUUGCCUUGGCGUAAUGGUAACGCGUCUGCCUCCUAAGGAGAAGACUGCGGGUUCGAGUCCCCUACGGAACG	≤ 0.5
GUUGCGUUGGCAUAAUGGUAACGCGUCUCCCUCCUAAGGAGAAGACUGCGGGUUCGAGUCCCGUACGUAACG	≤ 0.5
GUUGCGUUCGCGUAAUGGUAAAGCGUCUCCCUCCUAAGGAGAAGACUGCGGGUUCGAGUCCCGUACGGACCG	≤ 0.5
GUUGCGUUGGCAUAAUGGCAACGCGUCUGCCUCCUAAGGAGAAGACUGCGGGUUCGGGUCACGUCUGGAACG	0.634
GUUGCGUUGCCGUAAUGGUAACGUGUCUCCCUCUUUAGGAGAAGAAUGCGGGUUCGAGUCCCGUACGGAACG	≤ 0.5
GUUGCGUUCGCGUAAUGGUAACGCGUCUCCCUGCUAAGGAGAAGACUGCGGGUUCGAGUCUCGUACGGAGCG	≤ 0.5
GUUGCGUUCGCGUAAUGGUAAAGCGUCUCCCUCCUAAGGAGAAGACUGCGGGUUCGAGUCCAGUAGGGAACG	≤ 0.5
GUUGCGUUCGCGUAAUGGUAACGCGUCUCCCUGCUAAGGAGAAGACUGCGGGUUCGAGUCCCGUAUGGAACG	0.72
GUUGCAUUGCCGUAAUGGAAACGGGUCUCCCUCCUAAGGAGAGGACUGCGGGUUCGAGUCGCGUACGGAUCG	≤ 0.5
